# KCNK9 inh – human KCNK9 channel inhibition; B-score at 10 µM; hit rate 1.2% among 310,000; HEK293 KCNK9, FluxOR thallium flux fluorescence; stronger effect = lower value; Q9NPC2; AID 488922;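 active means ratio B-score over 3 SD below the library mean, with starting fluorescence within 5 SD of its mean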;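 further: negative B-score means less thallium flux so channel inhibition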
# Target sequence (Q9NPC2 whole entry, looked up): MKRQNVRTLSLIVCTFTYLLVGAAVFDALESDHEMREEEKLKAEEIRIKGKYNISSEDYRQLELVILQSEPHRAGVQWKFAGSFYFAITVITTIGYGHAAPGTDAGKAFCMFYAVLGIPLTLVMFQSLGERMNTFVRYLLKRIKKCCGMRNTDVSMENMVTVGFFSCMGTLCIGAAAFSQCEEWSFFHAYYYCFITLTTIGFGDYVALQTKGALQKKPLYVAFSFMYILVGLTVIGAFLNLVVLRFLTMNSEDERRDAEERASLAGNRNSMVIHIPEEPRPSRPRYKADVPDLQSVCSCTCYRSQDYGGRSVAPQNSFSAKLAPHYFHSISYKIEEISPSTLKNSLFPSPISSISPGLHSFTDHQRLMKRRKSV
# hERG protect – shields human hERG channel from block by proarrhythmic agents; CHO-hERG, FluxOR thallium flux, dofetilide IC70 present; activation (rescue from dofetilide block), less the hit threshold, % at 10 µM; hit rate 0.51% among 310,000;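 active means activation above the mean of controls blocked by dofetilide plus 5 SD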;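 further: thallium influx through hERG after potassium depolarization seen as dye fluorescence rise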
# Kir21 block – inhibitors of mouse Kir2.1 inward-rectifier potassium channel; P35561; hit rate 0.85% among 310,000; B-score at 10 µM; AID 1672; HEK293-Kir2.1, FluxOR thallium flux fluorescence; stronger effect = lower value;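 active means fluorescence ratio B-score at or below minus 3 SD of library scores, with starting-brightness B-score within 2 SD, cut at about -4.2 in these data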;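 further: channel flux triggered by added potassium and thallium sulfate stimulus; B-score of peak minus minimum fluorescence over baseline after thallium stimulus; more negative B-score means stronger Kir2.1 block with less thallium influx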
# KCNK3 inh – human KCNK3 channel inhibition, primary screen | O14649 | hit rate 0.84% among 340,000 | CHO-KCNK3 thallium flux, FluxOR fluorescence; stronger effect = lower value | AID 602410 | B-score at 10 µM;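 active means B-score under library mean minus 4 SD, starting fluorescence ratio at most library mean plus 5 SD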;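 further: more negative B-score means stronger inhibition of thallium flux through KCNK3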
# KCNQ1 inh – human KCNQ1 channel inhibition; P51787; B-score at 10 µM; CHO-K1 KCNQ1, FluxOR thallium flux fluorescence; stronger effect = higher value; hit rate 1.3% among 310,000;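 active means compounds whose thallium flux B-score, printed positive for inhibition, exceeds three library SD while starting fluorescence stays within three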;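 further: channel opened by potassium depolarization with thallium stimulus after 20 min compound exposure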
# KCNQ1 pot – human KCNQ1 channel potentiation or activation; P51787; CHO-K1 KCNQ1, thallium flux FluxOR fluorescence; stronger effect = higher value; B-score at 10 µM; hit rate 0.35% among 310,000;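 active means fluorescence ratio B-score, a plate-corrected score, at least three library SD, with initial intensity B-score within 5 SD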
#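 System: CHO-K1 cells stably expressing KCNQ1 / Medium: assay buffer for compound exposure, DMSO matched across wells / Reagent: thallium- and potassium-containing depolarizing buffer / Compound: one concentration, matched DMSO / Incubation: 20 min compound pretreatment at room temperature / Measured by: kinetic FluxOR fluorescence, 10 s baseline plus 110 s post-stimulus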
# KCNK9 block conf – confirmation of human KCNK9 potassium channel inhibitors; shares compounds with KCNK9 inh; HEK293 KCNK9 cells, FluxOR thallium flux fluorescence; inhibition, % at 10 µM; hit rate 43% among 4,900; AID 492992;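 active means thallium signal inhibited by more than 5 SD of the compound-free buffer control wells, on both duplicate plates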;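 further: 0% = assay buffer control wells without compound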
# Kir2-1 spec – mouse Kir2.1 off-target activity of KCNK9 modulators; hit rate 4% among 4,900; inhibition, % at 10 µM; AID 492993; Kir2.1 cells, FluxOR thallium flux fluorescence; shares compounds with KCNK9 inh;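 active means thallium signal drop more than 5 SD beyond the mean of the no-compound control wells, seen in both duplicate plates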;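 further: signal is fluorescence rise after thallium addition divided by baseline fluorescence; plate controls were assay buffer only for no effect and full block by chlorpromazine control for full effect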
# KCNK9 uninduced – second counter-screen for KCNK9 modulators: effect in non-induced cells; shares compounds with KCNK9 inh; non-induced KCNK9-HEK293, FluxOR thallium flux; inhibition, % at 10 µM; hit rate 40% among 4,900; AID 492997;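 active means thallium signal drop beyond 5 SD of the untreated control mean, on both duplicate plates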;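 further: plate controls were buffer only IC0 wells for no effect and SID17386958 at its maximal inhibitory level for full effect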
# * marks the source's active call; other numbers are inactive results; i = inactive; x = no result given. This is a sample that favours compounds with a hit; in the whole collection about 3.8% have one here.
SMILES,KCNK9 inh,hERG protect,Kir21 block,KCNK3 inh,KCNQ1 inh,KCNQ1 pot,KCNK9 block conf,Kir2-1 spec,KCNK9 uninduced
CCN1CC2=C(OC(N)=C(C#N)C2c2cccs2)/C(=C/c2cccs2)C1 (stereo not given),-8.86*,-14.6,1.23,i,i,i,35.0%*,i,31.0%*
CC(C)OCCCNC(=O)C1CCN(S(=O)(=O)N2CCCC2)CC1,-8.1*,-20.6,-0.03,i,i,i,i,i,i
Cn1cc(C(=O)Nc2ccccn2)c(=O)c2ccccc21,i,-8.1,0.18,i,i,i,x,x,x
COc1cccc(N2CCN(C(=O)c3ccc(CS(=O)Cc4ccc(Cl)cc4)o3)CC2)c1 (stereo not given),i,-12.6,0.52,i,i,i,x,x,x
O=C(CN1CCN(Cc2cccc(Cl)c2)C1=O)NCc1cccs1,i,-8.7,0.88,i,i,i,x,x,x
O=C(O)c1ccc(S(=O)(=O)NC2CCCCCC2)cc1,i,-2.9,1.2,i,i,i,x,x,x
CCn1c(SCc2cccc(C)c2)nnc1-c1ccccc1,i,-13.9,-6.07*,i,i,i,i,i,i
CCC(=O)c1ccccc1OCCN1CCN(Cc2ccccc2)CC1,i,-8.1,-3.64,i,i,i,i,i,i
CC(C)(C)N1C(=O)[C@H]2[C@@H](c3ccc(Br)cc3)N3C(=O)N(c4cccc(Cl)c4)C(=O)[C@@]3(Cc3ccccc3)[C@H]2C1=O,-8.44*,-5.4,-0.55,i,i,i,i,i,26.0%*
CC(=O)c1cccc(NC(=O)C(OC(=O)/C=C/c2ccc3c(c2)OCO3)c2ccccc2)c1 (stereo not given),-9.31*,-14.6,0.03,i,i,i,24.0%*,i,i
COCCNC(=O)CN(C(=O)Cn1nnc2ccccc21)c1ccc(C)cc1,i,-5.2,0.1,i,i,i,x,x,x
O=C1CCC(/C=C/c2ccccc2)=NN1Cc1ccc(Cl)c(Cl)c1,i,-4.8,0.47,i,i,i,i,i,i
CCOC(=O)c1c(N)sc(C(O)(C(F)(F)F)C(F)(F)F)c1-c1ccc(F)cc1,-9.27*,-38.6,-0.47,-12.2*,i,i,54.0%*,i,39.0%*
O=C1C(NS(=O)(=O)c2cccs2)=C(N2CCN(Cc3ccccc3)CC2)C(=O)c2ccccc21,i,-15.1,-1.07,i,i,i,i,i,i
Cc1ccnc(NC(=O)C23CC4CC(CC(C4)C2)C3)c1,i,-3.3,-0.33,i,i,i,i,i,i
O=C(COC(=O)CCNS(=O)(=O)c1ccccc1)NNC(=O)c1ccccc1,i,-12.8,0.42,i,i,i,x,x,x
Cc1cccc(C)c1NC(=O)COC(=O)c1cc[n+]([O-])cc1,i,-8.4,0.13,i,i,i,x,x,x
CCOc1ccc(N2C(=O)C3C(c4ccccc4F)NN(C(=O)c4ccc(C)cc4)C3C2=O)cc1 (stereo not given),i,-7.9,0.67,i,i,i,x,x,x
Cc1csc(NC(=O)c2ccc(Cn3nc(C)c(Br)c3C)o2)n1,i,-23.2,-0.06,i,i,i,x,x,x
COc1cc(C)ccc1OCCCCOc1ccccc1C(C)=O,i,-17.4,-2.1,i,i,i,i,i,i
O=[N+]([O-])c1cc(CS(=O)(=O)Oc2ccc(Cl)cc2)c(O)c([N+](=O)[O-])c1,i,-3.6,0.91,i,i,i,x,x,x
Cn1cnnc1SCC(=O)NNC(=O)COc1ccc(Cl)cc1,i,-12.6,0.01,i,i,i,x,x,x
CCOC(=O)C1=C(C)N=C2SC(CC)C(=O)N2C1c1cccc(F)c1 (stereo not given),-11.6*,-11.7,-1.14,i,i,i,35.5%*,i,34.0%*
Cc1cc2ccccn2c1C(=O)c1ccccc1Br,-8.32*,-7.6,0.68,i,i,i,i,i,i
COC(=O)c1ccc(COC(=O)CNC(=O)CNC(=O)c2ccc(OC)cc2)cc1,i,-6.9,-2.31,i,i,i,x,x,x
SMILES,KCNK9 inh,hERG protect,Kir21 block,KCNK3 inh,KCNQ1 inh,KCNQ1 pot,KCNK9 block conf,Kir2-1 spec,KCNK9 uninduced
CC(C)OC(=O)c1cn(-c2ccccc2)nc1-c1ccc2c(c1)OCCO2,i,-14.2,0.01,i,i,i,i,i,i
Cc1ccc(NC(=O)CSCC(=O)Nc2ccccc2C(=O)N2CCCCC2)cc1,i,-14.7,-0.08,i,i,i,x,x,x
O=C(NCCO)C(=O)NCC1OCCCN1S(=O)(=O)c1cc(F)ccc1F (stereo not given),i,-2.3,0.04,i,i,i,x,x,x
Cc1ccc(C(=O)N2CCCC(N3CCN(c4cccc(C(F)(F)F)c4)CC3)C2)s1 (stereo not given),i,-13.1,1.03,i,i,i,i,i,i
O=C(O)Cc1sc(N/N=C\c2ccncc2)nc1-c1ccccc1,-10.8*,-6.2,0.14,i,i,i,25.0%*,i,i
CC1CCCCC1NC(=O)c1cc2c(=O)n3ccccc3nc2n1C (stereo not given),i,-10.9,-0.25,i,i,i,x,x,x
COC(=O)c1cc(NC(=O)Nc2cc(OC)ccc2OC)cc(C(=O)OC)c1,-10.6*,-16.2,2.22,i,i,i,31.0%*,i,i
CCN1/C(=C/c2ccc3cc(C)ccc3[n+]2CC)Sc2cc(C)c(C)cc21,x,x,x,i,x,x,x,x,x
CC(C)c1cc(CN2CCN(CCC#N)CC2)cc(C(C)C)c1O,i,-2.2,1.24,i,i,i,i,i,i
CCc1ccc(CNC(=O)C2CCCN(S(=O)(=O)N3CC(C)CC(C)C3)C2)cc1 (stereo not given),-8.17*,-6.9,0.8,i,i,i,38.0%*,i,i
CC(C)(C)SCCNC(=O)c1ccc(Cl)c([N+](=O)[O-])c1,i,-13.0,0.89,i,i,i,x,x,x
COc1ccc(/C=N/N(c2ccccc2)c2ccccc2)cc1O,i,-10.9,1.89,i,8*,i,i,i,i
CCC(C)N(C)C(=O)c1cc2ccccc2c(-c2ccccc2Cl)n1 (stereo not given),i,-10.9,-0.01,i,i,i,x,x,x

# Source: PubChem BioAssay
